Legend:
[1] = Half-life period determined in water at room temperature.; type: ADME
HEp-2 = assay: Concentration that produces 50 % inhibition of cloning of H.Ep.-2 cells in suspension culture, over a 12-day period; type: functional, cell-based; details: Homo sapiens, HEp-2, 288 h; read-out: I50
Outline: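 H.Ep.-2 cells tested by cloning over a 12-day period. I50 is the concentration giving 50% inhibition of colony formation relative to untreated control growth.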

L1210 = assay: Concentration that produces 50 % inhibition of proliferation of L1210 cells in suspension culture in 48 h,; type: functional, cell-based; details: Mus musculus, L1210, 48 h; read-out: I50
Outline: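 L1210 cells grown in suspension culture for 48 h with compound. I50 is the concentration giving 50% inhibition of proliferation relative to control growth.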

Mus musculus [2] = assay: Activity against P388 leukemia was determined in vivo. The percent increase in life span at a compound dose of 25 mg/kg.; type: functional
Outline: (§1)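 P388 leukemia in vivo; dosing given as a single injection on days 1-5. Read-out is the percent increase in life span relative to untreated controls.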

[3] = Ratio of the cytotoxic concentrations (I50''s) against H.Ep.-2 and L1210 cells.; type: functional
Mus musculus [4] = assay: Activity against P388 leukemia was determined in vivo. The percent increase in life span at a compound dose of 100 mg/kg.; type: functional; outline: as §1
Mus musculus [5] = assay: Activity against P388 leukemia was determined in vivo. The percent increase in life span at a compound dose of 12.5 mg/kg.; type: functional; outline: as §1
Mus musculus [6] = assay: Activity against P388 leukemia was determined in vivo. The percent increase in life span at a compound dose of 50 mg/kg.; type: functional; outline: as §1
[7] = Ratio of the cytotoxic concentrations (I50's) against H.Ep.-2 and L1210 cells.; type: functional
Mus musculus [8] = assay: Activity against P388 leukemia was determined in vivo. The percent increase in life span at a compound dose of 200 mg/kg.; type: functional; outline: as §1

| SMILES | half-life [1] | IC50 (HEp-2) | IC50 (L1210) | ILS at 25 mg/kg (Mus musculus [2]) | Ratio [3] | ILS at 100 mg/kg (Mus musculus [4]) | ILS at 12.5 mg/kg (Mus musculus [5]) | ILS at 50 mg/kg (Mus musculus [6]) | Ratio [7] | ILS at 200 mg/kg (Mus musculus [8]) |
| --- | --- | --- | --- | --- | --- | --- | --- | --- | --- | --- |
| Cc1cn(C2CC(O)C(CCC(=O)CI)O2)c(=O)[nH]c1=O (stereo not given) | 4 h | 17 µM | 20 µM | 16% | 16 |  |  |  |  |  |
| Cc1cn(C2CC(O)C(C(=O)Nc3ccc(C(=O)CCl)cc3)O2)c(=O)[nH]c1=O (stereo not given) | > 52 h | 30 µM | 28 µM |  | 14 | 14% |  |  |  |  |
| Cc1cn(C2CC(O)C(CCC(=O)CBr)O2)c(=O)[nH]c1=O (stereo not given) | 1.8 h | 55 µM | 110 µM |  | 16 |  | 16% |  |  |  |
| Cc1cn(C2CC(O)C(CCC(=O)CCl)O2)c(=O)[nH]c1=O (stereo not given) | > 52 h | 25 µM | 66 µM |  |  |  |  | 10% | 10 |  |
| Cc1cn(C2CC(O)C(CNC(=O)c3ccc(C(=O)CBr)cc3)O2)c(=O)[nH]c1=O (stereo not given) | 1 h | > 40 µM | > 70 µM |  | 15 |  |  | 15% |  |  |
| Cc1cn(C2CC(O)C(C(=O)Nc3ccc(C(=O)CBr)cc3)O2)c(=O)[nH]c1=O (stereo not given) | 4 h | 12 µM | 6 µM |  | 38 |  |  |  |  | 38% |
| Cc1cn(C2CC(O)C(C(=O)Nc3ccc(C(=O)CI)cc3)O2)c(=O)[nH]c1=O (stereo not given) | 13 h | 29 µM | 8 µM | 5% | 5 |  |  |  |  |  |

From ChEMBL document CHEMBL1122739, “Potential inhibitors of nucleotide biosynthesis. 2. Halomethyl ketone derivatives of pyrimidine nucleosides” (J Med Chem, 1984)
